Key:
[1] = test system: Canis familiaris; assay: The percentage change of the duration of action potential at 75% repolarization was measured before and after the administration at 3.0 ug/mL; format: functional, Canis lupus familiaris
How it was run: (§1)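 Canine right-ventricular Purkinje fibers (mongrel dogs 7–11 kg, thiopental-anesthetized) superfused with Tyrode's (pH 7.5, 36 °C, gassed 95% O2/5% CO2). Compounds diluted from 1 mM water stock and added cumulatively. Readings taken 20 min after solution exchange. Result given as percent change in action potential duration.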

[2] = test system: Canis familiaris; assay: The percentage change of the duration of action potential at 75% repolarization was measured before and after the administration at 1.0 ug/mL; format: functional, Canis lupus familiaris; how it was run: as §1
[3] = test system: Canis familiaris; assay: Percentage change of the duration of action potential at 75% repolarization was measured before and after the administration at 10.0 ug/mL; format: functional, Canis lupus familiaris; how it was run: as §1
[4] = test system: Canis familiaris; assay: The percentage change in the effective refractory period was measured before and after the administration at 0.1 mg/kg; format: functional, Canis lupus familiaris; settings: dose 1.0 mg/kg; in the assay text read “1.0 mg/kg” for “0.1 mg/kg”
How it was run: (§2)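 In vivo, mongrel dogs of either sex (7–13 kg), anesthetized with pentobarbital sodium 30 mg/kg iv. Left femoral artery cannulated for arterial pressure, femoral vein for drug dosing. Effective refractory period measured before and after administration.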

[5] = test system: Canis familiaris; assay: Concentration required for 50% inhibition of tachycardia induced by isoproterenol (0.5ug/mL, iv) in anesthetized dog; format: functional; settings: Canis lupus familiaris, read-out: ID50 (the source's name)
[6] = test system: Canis familiaris; assay: The prolongation effect of the atrial and ventricular effective refractory period was measured before and after the administration at 0.3 mg/kg; format: functional, Canis lupus familiaris, Cardiac atrium; how it was run: as §2
[7] = test system: Canis familiaris; assay: The prolongation effect of the atrial and ventricular effective refractory period was measured before and after the administration at 0.1 mg/kg; format: functional, Canis lupus familiaris, Cardiac atrium; settings: dose 1.0 mg/kg; in the assay text read “1.0 mg/kg” for “0.1 mg/kg”; how it was run: as §2
[8] = test system: Canis familiaris; assay: The prolongation effect of the atrial and ventricular effective refractory period was measured before and after the administration at 3 mg/kg; format: functional, Canis lupus familiaris, Cardiac atrium; how it was run: as §2
[9] = organism: Canis familiaris; assay: Maximum upstroke velocity of the compound at 1 (ug/mL) concentration; format: functional, Canis lupus familiaris
How it was run: (§3)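 Purkinje fibers from right ventricle of mongrel dogs (7–11 kg, thiopental sodium 30 mg/kg iv), superfused in organ bath with Tyrode's solution (pH 7.5, 95% O2/5% CO2) at 36 °C. Compounds from 1 mM aqueous stock diluted in Tyrode's, given cumulatively. Data taken 20 min after each solution change. Means ± SD of seven experiments.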

[10] = organism: Canis familiaris; assay: Action potential amplitude at 0 (ug/mL) concentration; format: functional, Canis lupus familiaris; how it was run: as §3
[11] = organism: Canis familiaris; assay: Resting membrane potential at 0.3 (ug/mL) concentration; format: functional; settings: Canis lupus familiaris; how it was run: as §3
[12] = organism: Canis familiaris; assay: Action potential amplitude at 0.3(ug/mL) concentration; format: functional, Canis lupus familiaris; how it was run: as §3
[13] = organism: Canis familiaris; assay: Action potential duration at 50% repolarization at 10(ug/mL) concentration; format: functional, Canis lupus familiaris; how it was run: as §3
[14] = organism: Canis familiaris; assay: Action potential amplitude at 1(ug/mL) concentration; format: functional, Canis lupus familiaris; how it was run: as §3
[15] = organism: Canis familiaris; assay: Resting membrane potential at 3(ug/mL) concentration; format: functional; settings: Canis lupus familiaris; how it was run: as §3
[16] = organism: Canis familiaris; assay: Action potential amplitude at 10(ug/mL) concentration; format: functional, Canis lupus familiaris; how it was run: as §3
[17] = organism: Canis familiaris; assay: Resting membrane potential at 0.1 (ug/mL) concentration; format: functional; settings: Canis lupus familiaris; how it was run: as §3
[18] = organism: Canis familiaris; assay: Maximum upstroke velocity of the compound at 10 (ug/mL) concentration; format: functional, Canis lupus familiaris; how it was run: as §3
[19] = organism: Canis familiaris; assay: Action potential amplitude at 0.1(ug/mL) concentration; format: functional, Canis lupus familiaris; how it was run: as §3
[20] = organism: Canis familiaris; assay: Maximum upstroke velocity of the compound at 3 (ug/mL) concentration; format: functional, Canis lupus familiaris; how it was run: as §3
[21] = organism: Canis familiaris; assay: Action potential duration at 90% repolarization at 1(ug/mL) concentration; format: functional, Canis lupus familiaris; how it was run: as §3
[22] = organism: Canis familiaris; assay: Action potential duration at 75% repolarization at 0.1(ug/mL) concentration; format: functional, Canis lupus familiaris; how it was run: as §3
[23] = organism: Canis familiaris; assay: Maximum upstroke velocity of the compound at 0.1 (ug/mL) concentration; format: functional, Canis lupus familiaris; how it was run: as §3
[24] = organism: Canis familiaris; assay: Action potential duration at 90% repolarization at 0(ug/mL) concentration; format: functional, Canis lupus familiaris; how it was run: as §3
[25] = organism: Canis familiaris; assay: Resting membrane potential at 1 (ug/mL) concentration; format: functional; settings: Canis lupus familiaris; how it was run: as §3
[26] = organism: Canis familiaris; assay: Action potential duration at 50% repolarization at 3(ug/mL) concentration; format: functional, Canis lupus familiaris; how it was run: as §3
[27] = organism: Canis familiaris; assay: Action potential duration at 75% repolarization at 0(ug/mL) concentration; format: functional, Canis lupus familiaris; how it was run: as §3
[28] = organism: Canis familiaris; assay: Action potential duration at 75% repolarization at 0.3(ug/mL) concentration; format: functional, Canis lupus familiaris; how it was run: as §3
[29] = organism: Canis familiaris; assay: Action potential duration at 90% repolarization at 3(ug/mL) concentration; format: functional, Canis lupus familiaris; how it was run: as §3
[30] = organism: Canis familiaris; assay: Resting membrane potential at 0 (ug/mL) concentration; format: functional; settings: Canis lupus familiaris; how it was run: as §3
[31] = organism: Canis familiaris; assay: Maximum upstroke velocity of the compound at 0 (ug/mL) concentration; format: functional, Canis lupus familiaris; how it was run: as §3
[32] = organism: Canis familiaris; assay: Action potential duration at 75% repolarization at 1(ug/mL) concentration; format: functional, Canis lupus familiaris; how it was run: as §3
[33] = organism: Canis familiaris; assay: Action potential duration at 50% repolarization at 0.3(ug/mL) concentration; format: functional, Canis lupus familiaris; how it was run: as §3
[34] = organism: Canis familiaris; assay: Action potential duration at 75% repolarization at 3(ug/mL) concentration; format: functional, Canis lupus familiaris; how it was run: as §3
[35] = organism: Canis familiaris; assay: Action potential amplitude at 3(ug/mL) concentration; format: functional, Canis lupus familiaris; how it was run: as §3
[36] = organism: Canis familiaris; assay: Action potential duration at 50% repolarization at 1(ug/mL) concentration; format: functional, Canis lupus familiaris; how it was run: as §3
[37] = organism: Canis familiaris; assay: Maximum upstroke velocity of the compound at 0.3 (ug/mL) concentration; format: functional, Canis lupus familiaris; how it was run: as §3
[38] = organism: Canis familiaris; assay: Action potential duration at 75% repolarization at 10(ug/mL) concentration; format: functional, Canis lupus familiaris; how it was run: as §3
[39] = organism: Canis familiaris; assay: Action potential duration at 90% repolarization at 10(ug/mL) concentration; format: functional, Canis lupus familiaris; how it was run: as §3
[40] = organism: Canis familiaris; assay: Action potential duration at 50% repolarization at 0 ug/mL concentration; format: functional, Canis lupus familiaris; how it was run: as §3
[41] = organism: Canis familiaris; assay: Resting membrane potential at 10 (ug/mL) concentration; format: functional; settings: Canis lupus familiaris; how it was run: as §3
[42] = organism: Canis familiaris; assay: Action potential duration at 90% repolarization at 0.1(ug/mL) concentration; format: functional, Canis lupus familiaris; how it was run: as §3
[43] = organism: Canis familiaris; assay: Action potential duration at 90% repolarization at 0.3(ug/mL) concentration; format: functional, Canis lupus familiaris; how it was run: as §3
[44] = organism: Canis familiaris; assay: Action potential duration at 50% repolarization at 0.1(ug/mL) concentration; format: functional, Canis lupus familiaris; how it was run: as §3

## CSc1ccccc1OCCCN1CCN(c2cc(=O)n(C)c(=O)n2C)CC1.Cl
[1]
  APD75: 0%
[2]
  APD75: 0%
[3]
  APD75: 0%

## Cl.Cl.Cn1c(N2CCN(CCCOc3ccc([N+](=O)[O-])cc3)CC2)cc(=O)n(C)c1=O
[1]
  APD75: 22%
[4]
  ERP: 15.8%
[2]
  APD75: 17%
[3]
  APD75: 30%

## CN(CCN(C)c1cc(=O)n(C)c(=O)n1C)CC(O)COc1ccccc1 (stereo unspecified)
[5]
  ED50: 1 mg/kg
[1]
  APD75: 8%
[2]
  APD75: 2.9%

## Cl.Cn1c(N2CCN(CCCOc3ccc(NS(C)(=O)=O)cc3)CC2)cc(=O)n(C)c1=O
[1]
  APD75: 3%
[2]
  APD75: 1%
[6]
  ERP: 7.1%
[3]
  APD75: 10%
[7]
  ERP: 9.3%
[8]
  ERP: 16.4%

## CC(C)NCC(O)c1ccc(NS(C)(=O)=O)cc1 (stereo unspecified) [SOTALOL]
[1]
  APD75: 8%
[2]
  APD75: 0.7%
[3]
  APD75: 11.2%

## Cl.Cl.Cn1c(N2CCN(CCCOc3ccc(N)cc3)CC2)cc(=O)n(C)c1=O
[1]
  APD75: 4%

## Cl.Cn1c(NCCN(CCO)CCCc2ccc([N+](=O)[O-])cc2)cc(=O)n(C)c1=O
[9]
  Max dV/dt: 344 V s-1
[10]
  APA: 104 mV
[11]
  RMP: -87 mV
[12]
  APA: 102 mV
[13]
  APD50: 386 ms
[1]
  APD75: 38%
[14]
  APA: 103 mV
[15]
  RMP: -87 mV
[16]
  APA: 107 mV
[17]
  RMP: -85 mV
[18]
  Max dV/dt: 339 V s-1
[19]
  APA: 101 mV
[20]
  Max dV/dt: 341 V s-1
[21]
  APD90: 471 ms
[22]
  APD75: 340 ms
[23]
  Max dV/dt: 351 V s-1
[24]
  APD90: 344 ms
[2]
  APD75: 22%
[25]
  RMP: -87 mV
[26]
  APD50: 369 ms
[27]
  APD75: 313 ms
[28]
  APD75: 372 ms
[29]
  APD90: 533 ms
[30]
  RMP: -88 mV
[31]
  Max dV/dt: 356 V s-1
[32]
  APD75: 428 ms
[33]
  APD50: 315 ms
[34]
  APD75: 485 ms
[35]
  APA: 104 mV
[36]
  APD50: 349 ms
[37]
  Max dV/dt: 348 V s-1
[38]
  APD75: 529 ms
[39]
  APD90: 584 ms
[40]
  APD50: 266 ms
[41]
  RMP: -90 mV
[42]
  APD90: 371 ms
[43]
  APD90: 409 ms
[44]
  APD50: 293 ms

## Cl.Cn1c(N2CCN(CCCCc3ccc([N+](=O)[O-])cc3)CC2)cc(=O)n(C)c1=O
[1]
  APD75: 17%
[3]
  APD75: 25%

## Cl.Cn1c(N2CCN(CCc3ccc([N+](=O)[O-])cc3)CC2)cc(=O)n(C)c1=O
[2]
  APD75: 43%

## CS(=O)(=O)O.Cn1c(N2CCN(CCCOc3ccccc3)CC2)cc(=O)n(C)c1=O
[5]
  ED50: > 5 mg/kg
[1]
  APD75: 22%
[2]
  APD75: 7%

## CCN(CC)CCNC(=O)c1ccc(NS(C)(=O)=O)cc1 [SEMATILIDE]
[1]
  APD75: 29%
[2]
  APD75: 19%

## Cl.Cn1c(N2CCN(CCOc3ccc([N+](=O)[O-])cc3)CC2)cc(=O)n(C)c1=O
[1]
  APD75: 22%
[2]
  APD75: 8%
[3]
  APD75: 43%

## Cl.Cn1c(N2CCN(CCCOc3ccc(F)cc3)CC2)cc(=O)n(C)c1=O
[1]
  APD75: 13%
[2]
  APD75: 9%
[6]
  ERP: 5.9%
[7]
  ERP: 5.9%
[8]
  ERP: 11.8%

## Cl.Cn1c(N2CCN(CCCOc3ccccc3Cl)CC2)cc(=O)n(C)c1=O
[1]
  APD75: 0%
[3]
  APD75: 7%
